Laboratory results published in ChEMBL document CHEMBL2176997, “Salicylanilide inhibitors of Toxoplasma gondii” (J Med Chem, 2012).
≈ marks a conversion by molar mass, not a printed value. Calls of active or inactive are those of the source. The calls are words filed in the database; no cut-off is given here.

Tests used:
Toxoplasma gondii [1] = test: Antiapicomplexan activity against Toxoplasma gondii RH tachyzoites infected in HFF cells assessed as [3H]-uracil incorporation after 24 hrs by scintillation luminescence counter; type: functional
Summary of the method: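 Confluent HFF monolayers in IMDM-C (10% FBS) infected with 3,500 needle-released tachyzoites per well. Compounds from 10 mM DMSO stocks, diluted in medium (final DMSO ≤0.1%), were added 1 h after infection, with 0.1% DMSO as vehicle control. [3H]-uracil (25 µL of 0.1 mCi/mL) was added 24 h before harvest onto glass-fibre filters and counted by scintillation. Cultures were kept at 33°C or 37°C, 5% CO2.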

Toxoplasma gondii [2] = test: Antiapicomplexan activity against Toxoplasma gondii THdhxgTRP tachyzoites harboring insertional mutation assessed as growth inhibition after 6 weeks; type: functional, organism-based
HFF = test: Cytotoxicity against HFF cells assessed as survival by WST1 assay; type: cell-based; details: human
Summary of the method: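 Confluent HFF cells were treated with compounds at the concentrations used in the challenge assays. On the final day WST-1 reagent was added, followed by 1 h incubation in the dark at 37°C and absorbance reading at 420 nm.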

Plasmodium falciparum [3] = test: Antiapicomplexan activity against chloroquine-sensitive Plasmodium falciparum D6 assessed as growth inhibition after 72 hrs by MSF assay; type: functional, organism-based; details: D6, 72 h
Summary of the method: (§1)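 P. falciparum D6 or TM91-C235, late-ring/early-trophozoite stage, cultured at 0.3% parasitemia and 2% hematocrit on predosed plates. Twelve two-fold dilutions spanned 0.5–10000 ng/ml final, in quadruplicate, with chloroquine control. Incubation 72 h at 37°C under 5% CO2/5% O2/90% N2. Lysis buffer with SYBR Green I (10x final) was added, then 24 h dark at room temperature. IC50 from fluorescence by sigmoidal variable-slope regression.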

Plasmodium falciparum [4] = test: Antiapicomplexan activity against chloroquine-resistant Plasmodium falciparum TM91-C235 assessed as growth inhibition after 72 hrs by MSF assay; type: functional, organism-based; details: TM91-C235, 72 h; summary of the method: as §1
Plasmodium falciparum [5] = test: Selectivity ratio of IC50 for chloroquine-resistant Plasmodium falciparum TM91-C235 to IC50 for chloroquine-sensitive Plasmodium falciparum D6; type: functional
Toxoplasma gondii [6] = test: Antiapicomplexan activity against Toxoplasma gondii RH tachyzoites expressing yellow fluorescent protein infected in HFF cells assessed as parasite growth inhibition at 1 uM administered for 25 days followed by compound wash out; type: functional, organism-based
Toxoplasma gondii [7] = test: Antiapicomplexan activity against Toxoplasma gondii RH tachyzoites expressing yellow fluorescent protein infected in HFF cells after 72 hrs by fluorescence assay; type: functional, organism-based
Summary of the method: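 Confluent HFF monolayers in IMDM-C (10% FBS) infected with 3,500 RH-YFP tachyzoites per well. Compounds were added 1 h later from 10 mM DMSO stocks, final DMSO ≤0.1%. Pyrimethamine/sulfadiazine and 0.1% DMSO served as controls. After 72 h YFP fluorescence was read (ex 514, em 540 nm, bottom optics), giving MIC50/MIC90 ranges. Plates held at 33°C or 37°C, 5% CO2.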

Toxoplasma gondii [8] = test: Parasitostatic activity against Toxoplasma gondii RH tachyzoites expressing yellow fluorescent protein infected in HFF cells at 1 uM administered for 4 days followed by compound wash out measured on day 11 relative to untreated control; type: functional, organism-based
Summary of the method: (§2)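 RH-YFP tachyzoites grown in HFF cells were exposed to 1 µM compound under set schedules: 4 days of treatment then removal, or 10 days of treatment then removal. Parasite burden was followed over time as YFP fluorescence (excitation 514 nm, emission 540 nm, bottom read) and compared with untreated infected controls.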

Toxoplasma gondii [9] = test: Parasitostatic activity against Toxoplasma gondii RH tachyzoites expressing yellow fluorescent protein infected in HFF cells at 1 uM administered for 10 days followed by compound wash out measured on day 17; type: functional, organism-based; summary of the method: as §2
Toxoplasma gondii [10] = test: Antiapicomplexan activity against Toxoplasma gondii TgGoatUS4 oocysts infected in HLA B07 transgenic mouse assessed as increase in survival at 25 to 100 mg/kg, po; type: functional, organism-based
Summary of the method: (§3)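 Female B7 mice (~25 g), 5 per group, given 100 ME49 or TgGoatUS4 oocysts by oral gavage, plus 100 mg/kg (2.5 mg/mL) or 25 mg/kg ([…]) of test compound as 1.0 mL oral-gavage suspension. Vehicle DMSO 1.0%/PEG 400 5.0%/0.5% CMC 94.0%. Infected untreated and drug-only groups included. Mice observed daily and day of death recorded. Impression smears examined for tachyzoites.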

Mus musculus = test: Toxicity in HLA B07 transgenic mouse assessed as survival at 25 to 100 mg/kg, po administered for 9 days measured after day 10; type: organism-based; parameters: dose 25-100 mg/kg, route oral; details: in vivo, 216 h
Toxoplasma gondii [11] = test: Parasitocidal activity against Toxoplasma gondii RH tachyzoites expressing yellow fluorescent protein infected in HFF cells at 1 uM administered for 4 days followed by compound refreshment on day 4 and compound wash out on day 10 measured after 11 to 25 days; type: functional, organism-based
Summary of the method: (§4)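 RH-YFP tachyzoites in HFF cells given compound at 1 μM under one of four regimens: 4 days then removal; 10 days then removal; refreshed at day 4 and removed at day 10; or maintained throughout. Parasite growth was followed as YFP fluorescence over time.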

Toxoplasma gondii [12] = test: Parasitocidal activity against Toxoplasma gondii RH tachyzoites expressing yellow fluorescent protein infected in HFF cells at 1 uM administered for 10 days followed by compound wash out measured after 11 to 25 days; type: functional, organism-based; summary of the method: as §4
Toxoplasma gondii [13] = test: Parasitocidal activity against Toxoplasma gondii RH tachyzoites expressing yellow fluorescent protein infected in HFF cells assessed as parasite growth inhibition at 1 uM administered for 25 days followed by compound wash out; type: functional, organism-based; summary of the method: as §4
Toxoplasma gondii [14] = test: Parasitocidal activity against Toxoplasma gondii RH tachyzoites expressing yellow fluorescent protein infected in HFF cells at 1 uM administered for 4 days followed by compound wash out measured after 11 to 25 days; type: functional, organism-based; summary of the method: as §4
Toxoplasma gondii [15] = test: Antiapicomplexan activity against Toxoplasma gondii ME49 oocysts infected in HLA B07 transgenic mouse assessed as increase in survival at 25 to 100 mg/kg, po; type: functional, organism-based; summary of the method: as §3

Compound | MIC50 (Toxoplasma gondii [1]) | MIC90 (Toxoplasma gondii [1]) | other results
O=C(Nc1ccc([N+](=O)[O-])cc1Cl)c1cc(Cl)ccc1OC(=O)N1CCOCC1 | > 1 µM | > 1 µM | –
O=C(Nc1ccc(Cl)cc1F)c1cc(Cl)ccc1O | > 1 µM | 0.5 µM (≈ 0.15 µg/mL) | –
COc1c(C)c2c(c(O)c1C/C=C(\C)CCC(=O)O)C(=O)OC2 | – | – | growth inhibition (GI) (Toxoplasma gondii [2]): Active
COC(=O)[C@@H]1CCCN1C(=O)Oc1ccc(Cl)cc1C(=O)Nc1ccc([N+](=O)[O-])cc1Cl | > 1 µM | > 1 µM | –
O=C(Nc1cccc(Br)c1)c1cc(Cl)ccc1O | 0.5 µM (≈ 0.163 µg/mL) | 0.75 µM (≈ 0.245 µg/mL) | –
CN1CCN(C(=O)Oc2ccc(Cl)cc2C(=O)Nc2ccc([N+](=O)[O-])cc2Cl)CC1 | 0.5 µM (≈ 0.227 µg/mL) | 0.75 µM (≈ 0.34 µg/mL) | –
O=C(Nc1cccc(Cl)c1)c1cc(I)cc(I)c1O | > 1 µM | > 1 µM | –
C=Cc1cccc(NC(=O)c2cc(Cl)ccc2O)c1 | 0.25 µM (≈ 0.0684 µg/mL) | 0.75 µM (≈ 0.205 µg/mL) | –
COc1ccc(F)cc1C(=O)Nc1ccc([N+](=O)[O-])cc1Cl | > 1 µM | > 1 µM | –
CC(C)Oc1cccc(NC(=O)c2cc(Cl)ccc2O)c1 | > 1 µM | > 1 µM | –
O=C(Nc1cccc(OC(C(F)(F)F)C(F)(F)F)c1)c1cc(Cl)ccc1O | > 1 µM | > 1 µM | –
O=c1[nH]c(=O)c2nc[nH]c2[nH]1 | – | – | growth inhibition (GI) (Toxoplasma gondii [2]): Active
CCOc1cccc(NC(=O)c2cc(Cl)ccc2O)c1 | > 1 µM | > 1 µM | –
C#Cc1cc(NC(=O)c2cc(Cl)ccc2O)ccc1F | > 1 µM | > 1 µM | –
O=C(Nc1cc(Cl)cc(Cl)c1)c1cc(Cl)ccc1O | 0.25 µM (≈ 0.0791 µg/mL) | 0.25 µM (≈ 0.0791 µg/mL) | –
N#Cc1ccc(Cl)c(NC(=O)c2cc(Cl)ccc2O)c1 | 0.5 µM (≈ 0.154 µg/mL) | 0.75 µM (≈ 0.23 µg/mL) | –
CCOc1cccc(NC(=O)c2cc(F)ccc2O)c1 | > 1 µM | > 1 µM | –
O=C(Nc1cc(F)cc(F)c1)c1cc(Cl)ccc1O | > 1 µM | > 1 µM | –
CC(C)(C)c1cccc(NC(=O)c2cc(Cl)ccc2O)c1 | 0.008 µM (≈ 0.00243 µg/mL) | 0.016 µM (≈ 0.00486 µg/mL) | Activity (HFF): > 1000 nM; IC50 (Plasmodium falciparum [3]): 3100 nM; IC50 (Plasmodium falciparum [4]): > 6500 nM; Ratio IC50 (Plasmodium falciparum [5]): 2; growth inhibition (GI) (Toxoplasma gondii [6]): Active; growth inhibition (GI) (Toxoplasma gondii [2]): Active; IC50 (Toxoplasma gondii [7]): 8 nM; IC90 (Toxoplasma gondii [7]): 16 nM; Activity (Toxoplasma gondii [8]): inactive; Activity (Toxoplasma gondii [9]): inactive
O=C(Nc1cccc(C(F)(F)F)c1)c1cc(Cl)ccc1O | 0.25 µM (≈ 0.0789 µg/mL) | 0.25 µM (≈ 0.0789 µg/mL) | –
COc1ccc(C)c(NC(=O)c2cc(Cl)ccc2O)c1 | > 1 µM | > 1 µM | –

Compound | MIC50 (Toxoplasma gondii [1]) | MIC90 (Toxoplasma gondii [1]) | other results
Cc1cccc(NC(=O)c2cc(Cl)ccc2O)c1 | > 1 µM | > 1 µM | –
N#Cc1cccc(NC(=O)c2cc(Cl)ccc2O)c1 | > 1 µM | > 1 µM | –
O=C(Nc1cccc(Cc2ccccc2)c1)c1cc(Cl)ccc1O | 0.75 µM (≈ 0.253 µg/mL) | 0.75 µM (≈ 0.253 µg/mL) | –
COc1ccc(NC(=O)c2cc(Cl)ccc2O)cc1OC | > 1 µM | > 1 µM | –
O=C(Nc1cccc(F)c1)c1cc(Cl)ccc1O | 0.5 µM (≈ 0.133 µg/mL) | 0.75 µM (≈ 0.199 µg/mL) | –
O=C(Nc1ccc2c(c1)OCCO2)c1cc(Cl)ccc1O | > 1 µM | > 1 µM | –
CN(CC(=O)NN)C(=O)Oc1ccc(Cl)cc1C(=O)Nc1cc(C(F)(F)F)cc(C(F)(F)F)c1.Cl | 0.125 µM | 0.125 µM | Activity (Toxoplasma gondii [10]): Active; Activity (HFF): > 1000 nM; growth inhibition (GI) (Toxoplasma gondii [2]): Active; IC50 (Toxoplasma gondii [7]): 125 nM; IC90 (Toxoplasma gondii [7]): 125 nM; Activity (Mus musculus): Non-toxic
O=C(Oc1ccc(Cl)cc1C(=O)Nc1ccc([N+](=O)[O-])cc1Cl)c1ccccc1 | 0.061 µM (≈ 0.0263 µg/mL) | 0.125 µM (≈ 0.0539 µg/mL) | Activity (HFF): > 1000 nM; Activity (Toxoplasma gondii [11]): Active; Activity (Toxoplasma gondii [12]): Active; IC50 (Plasmodium falciparum [3]): 770 nM; IC50 (Plasmodium falciparum [4]): 690 nM; growth inhibition (GI) (Toxoplasma gondii [2]): Active; IC50 (Toxoplasma gondii [7]): 61 nM; IC90 (Toxoplasma gondii [7]): 125 nM; Activity (Toxoplasma gondii [13]): Active; Activity (Toxoplasma gondii [14]): Active
O=C(Nc1cccc(Oc2ccccc2)c1)c1cc(Cl)ccc1O | > 1 µM | > 1 µM | –
COc1ccc(NC(=O)c2cc(Cl)ccc2O)c(OC)c1OC | > 1 µM | > 1 µM | –
O=C(Nc1cc(C(F)(F)F)cc(C(F)(F)F)c1)c1cc(Cl)ccc1O [IMD-0354] | 0.016 µM (≈ 0.00614 µg/mL) | 0.125 µM (≈ 0.048 µg/mL) | Activity (HFF): > 1000 nM; Activity (Toxoplasma gondii [11]): Active; Activity (Toxoplasma gondii [12]): Active; IC50 (Plasmodium falciparum [3]): 1400 nM; IC50 (Plasmodium falciparum [4]): 1300 nM; growth inhibition (GI) (Toxoplasma gondii [2]): Active; IC50 (Toxoplasma gondii [7]): 16 nM; IC90 (Toxoplasma gondii [7]): 125 nM; Activity (Toxoplasma gondii [13]): Active; Activity (Toxoplasma gondii [14]): Active
CCc1cccc(NC(=O)c2cc(Cl)ccc2O)c1 | 0.25 µM (≈ 0.0689 µg/mL) | 0.5 µM (≈ 0.138 µg/mL) | –
Nc1ccc(NC(=O)c2cc(Cl)ccc2O)c(Cl)c1 | > 1 µM | > 1 µM | –
Cc1cc(C)cc(NC(=O)c2cc(Cl)ccc2O)c1 | > 1 µM | > 1 µM | –
C#Cc1cccc(NC(=O)c2cc(Cl)ccc2O)c1 | > 1 µM | > 1 µM | –
Cc1ccc(O)c(C(=O)Nc2ccc([N+](=O)[O-])cc2Cl)c1 | 0.25 µM (≈ 0.0767 µg/mL) | 0.25 µM (≈ 0.0767 µg/mL) | –
O=C(Nc1ccc([N+](=O)[O-])cc1Cl)c1ccccc1O | > 1 µM | > 1 µM | –
O=C(Nc1ccc([N+](=O)[O-])cc1Cl)c1cc(Cl)ccc1O [NICLOSAMIDE] | 0.2 µM (≈ 0.0654 µg/mL) | 0.2 µM (≈ 0.0654 µg/mL) | –
CN(CC(=O)NN)C(=O)Oc1ccc(Cl)cc1C(=O)Nc1ccc([N+](=O)[O-])cc1Cl.Cl | 0.016 µM | 0.125 µM | Activity (HFF): > 1000 nM; Activity (Toxoplasma gondii [11]): Active; Activity (Toxoplasma gondii [12]): Active; Activity (Toxoplasma gondii [15]): Active; IC50 (Plasmodium falciparum [4]): 2700 nM; IC50 (Toxoplasma gondii [7]): 16 nM; IC90 (Toxoplasma gondii [7]): 125 nM; Activity (Mus musculus): Non-toxic
COc1ccc(F)cc1C(=O)Nc1ccc([N+](=O)[O-])cc1F | > 1 µM | > 1 µM | –
